# RGS4 inh: RGS4 inhibitors, primary screen, cell-based, HEK293 M3R inducible RGS4, calcium flux | Regulator of G-protein signaling 4 (Homo sapiens), P49798 | Fluo-4 calcium flux; hits give high values; triggered by carbachol at its EC20 | B-score at 10 µM | hit rate 0.45% among 310,000 | AID 463165, 2010;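 active = B-score, a plate-corrected calcium signal, over three deviations above library mean, with baseline fluorescence within five deviations of library mean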;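 note: RGS4 expression induced by doxycycline in cells with stable M3 receptor; B-score is computed from the integrated fluorescence ratio over baseline after carbachol; higher B-score means a larger calcium signal and so more RGS4 inhibition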
# Target sequence (P49798 whole entry, looked up): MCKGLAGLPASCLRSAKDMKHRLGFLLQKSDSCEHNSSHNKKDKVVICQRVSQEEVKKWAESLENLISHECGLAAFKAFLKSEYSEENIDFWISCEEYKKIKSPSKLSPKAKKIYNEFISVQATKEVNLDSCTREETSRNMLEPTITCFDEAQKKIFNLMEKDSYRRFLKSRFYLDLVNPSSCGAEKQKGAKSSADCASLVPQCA
# MrgX1 allo act: positive allosteric modulators of MrgX1, primary screen, HEK293 cells, Fluo-4 calcium flux; FDSS; hits give high values; B-score at 10 µM; hit rate 0.63% among 310,000; AID 588675, 2011;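 active = plate-corrected calcium response at least 3 library SD above typical, normal starting fluorescence, not activating the receptor alone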;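 note: compound read alongside a low EC10 to EC30 dose of BAM8-22 agonist; peak minus trough fluorescence over baseline measured at the second addition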
# Target sequence (Q96LB2 whole entry, looked up): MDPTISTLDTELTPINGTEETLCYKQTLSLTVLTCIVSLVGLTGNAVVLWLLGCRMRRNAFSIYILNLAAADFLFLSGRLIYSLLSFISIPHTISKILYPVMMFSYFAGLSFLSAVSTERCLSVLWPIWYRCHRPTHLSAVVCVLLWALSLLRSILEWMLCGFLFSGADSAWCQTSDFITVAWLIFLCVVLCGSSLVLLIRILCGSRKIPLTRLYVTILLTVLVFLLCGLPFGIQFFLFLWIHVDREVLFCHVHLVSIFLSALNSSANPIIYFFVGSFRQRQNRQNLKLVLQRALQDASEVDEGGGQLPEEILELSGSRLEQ
# MrgX1 antag: antagonists of human MrgX1 receptor, primary screen, HEK293 cells, Fluo-4 calcium flux; Mas-related G-protein coupled receptor member X1 (Homo sapiens), Q96LB2; BAM8-22 antagonism; hits give low values; B-score at 10 µM; hit rate 1.3% among 310,000;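 active = calcium-response B-score plate-corrected more than 3 library SD below zero, starting fluorescence within 5 deviations, no agonist response on first addition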;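 note: peak minus trough fluorescence over baseline after final BAM8-22 challenge near maximal dose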
# RGS4 pot: RGS4 potentiators or activators, primary screen, cell-based, HEK293 M3R inducible RGS4, calcium flux | carbachol calcium flux Fluo4; hits give low values | hit rate 0.92% among 310,000 | B-score at 10 µM;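 active = B-score of the integrated calcium signal more than 4 SD below the library mean, with starting fluorescence not abnormally high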;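 note: negative B-score means reduced calcium response which marks RGS4 activation or potentiation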
#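 Material: Inducible-RGS4 HEK293 cells carrying M3 receptor; also added: carbachol at ECmax as muscarinic agonist stimulus; incubation: compound preincubation 20 min at room temperature before agonist; signal: Fluo4-AM (2 µM) calcium-flux fluorescence, kinetic read; measure: integrated calcium ratio converted to B score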
# MrgX1 ag: agonists of human MrgX1 receptor, primary screen, HEK293 cells, Fluo-4 calcium flux; Fluo-4 calcium fluorescence, agonist mode; hits give high values; Mas-related G-protein coupled receptor member X1 (Homo sapiens), Q96LB2; AID 588627, 2011; hit rate 0.44% among 310,000; B-score at 10 µM;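 active = calcium response B-score plate-corrected fluorescence ratio at least 3 library SD, with starting fluorescence B-score inside 5 SD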
#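 System: HEK293 cells stably expressing human MrgX1 receptor; Dosing: test compound in the initial addition of three; Schedule: overnight plating, then 30 min 37 °C plus 30 min room-temperature dye loading; Detection: kinetic calcium dye fluorescence, Fluo-4 NW; Controls: per-plate positive and negative controls for Z′ factor.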
# Active calls of the source: *; i = inactive; . = no result given. Sampled rows, rich in hits. Any-hit rate of the full collection: about 3.5%.
SMILES,RGS4 inh,MrgX1 allo act,MrgX1 antag,RGS4 pot,MrgX1 ag
C=CCn1c(SCC(=O)c2cc(C)n(C(C)COC)c2C)nc2sc(C)c(C)c2c1=O (centres undefined),i,i,i,-7.5*,i
S=C(Nc1cccc(Cl)c1)NC1CC2CCCC(C1)N2C1CCCC1 (centres undefined),i,i,i,i,i
N=C(SC1CC(=O)N(c2ccc(F)cc2)C1=O)N1N=C(c2ccccc2)CC1c1ccccc1 (centres undefined),i,i,i,i,i
C#CCOCCOCCOCCNc1nc(N2CCN(C(=O)CCCCCCCCCCNC(=O)[C@H](CCCCN)n3cc(C[C@@H](C)CC)nn3)CC2)nc(N2CCN(C(=O)CCCCCCCCCCNC(=O)[C@H](CCCN=C(N)N)n3cc(C[C@@H](C)CC)nn3)CC2)n1,.,i,i,.,35*
O=C(Cc1ccccc1)NNC(=O)c1ccc(Br)o1,i,.,.,i,.
O=C(N/N=C/c1cccc2nccnc12)c1ccncc1,i,i,i,-8.3*,i
Cc1ccc(OCC(=O)NNC(=S)NC(=O)c2cccs2)c(C)c1,i,i,i,-9*,35*
O=C(CN1C(=O)S/C(=C\C=C\c2ccccc2)C1=O)Nc1ccccc1C(=O)O,i,i,i,i,i
COc1cccc(CNC(=O)CCC2CCCN(C(=O)Cc3ccccc3F)C2)c1 (centres undefined),i,i,i,i,i
Cc1ccc(-n2cccn2)c(CN2CCC(CO)(CCc3ccccc3)CC2)c1,i,.,.,i,.
Fc1ccc2c(c1)Sc1ccc(Cl)cc1CC2N1CCN(CCC2OCCO2)CC1 (centres undefined),i,i,i,-7.3*,i
Cc1ccc(S(=O)(=O)NC(C)C(=O)NC2CCCCCC2)cc1 (centres undefined),i,i,i,-7.2*,i
COc1ccccc1OCCCOc1ccc(/C=C2\SC(=O)NC2=O)cc1OC,i,i,i,-7.7*,i
CCCS(=O)(=O)c1nnnn1-c1cccc(OC)c1,i,i,i,i,50*
CC(C)Cc1ccc(C(C)C(N)=Nc2ccc(O)cc2)cc1 (centres undefined),i,10*,i,i,i
O=C1/C(=C\c2ccco2)SC(=S)N1Cc1ccccc1,i,i,i,i,i
CC(=O)Nc1ccc(CN2CCCCCCC2)cc1,i,i,i,i,i
COc1ccccc1C(=O)NCCC(=O)N(C)CC(=O)Nc1ccc(C)cc1,i,i,-5.2*,i,i
Cc1ccc(C(=O)C[n+]2cc(Br)cc(Br)c2)cc1,i,15*,i,i,i
CCC1C(=O)NCCN1C(=O)CCc1nnc(CCc2ccc(OC)cc2)o1 (centres undefined),i,i,-5.7*,i,i
Cc1ccc(-c2nc(=S)c3c(n2Cc2ccco2)CC(C)(C)OC3)cc1,i,i,-6*,i,i
CCOC(=O)c1ccc(NC(=O)COc2ccc(CNC3CCCCC3)cc2OC)cc1,i,i,i,-7.5*,i
CCN1C(=O)/C(=C\N2CCCCCC2)SC1=S,i,i,i,-8.3*,i
COc1ccc(CNC(=O)COc2ccc(S(=O)(=O)N3CCCCC3)cc2Cl)cc1,i,i,i,-7.1*,i
CN(CC(=O)Nc1cccc(F)c1)CC(=O)Nc1ccccc1Oc1ccccc1,i,i,i,i,i
SMILES,RGS4 inh,MrgX1 allo act,MrgX1 antag,RGS4 pot,MrgX1 ag
COc1ccc(CC(=O)Nc2ccccc2-c2ccccc2)cc1OC,i,i,i,i,i
COc1ccc(N2CCN(C(CNC(=O)C(=O)NCCCn3ccnc3)c3ccco3)CC2)cc1 (centres undefined),i,i,-4.9*,i,i
Cc1cc(F)c(F)c(C(=O)N2CCN(C)CC2)c1Cl,i,i,i,i,i
CC(C)c1ccc(NC2CCCN(C(=O)c3ccc(N4CCOCC4)cc3)C2)cc1 (centres undefined),i,i,i,i,i
CCOc1cc(/C=C2\C(=N)N3N=C(CC)SC3=NC2=O)ccc1OCCOc1ccc(NC(C)=O)cc1,i,i,i,i,i
COc1cccc(NC(=O)C(c2ccccc2)N2CCCCC2)c1 (centres undefined),i,i,i,-7*,i
CC(=O)OCC1=C(C(=O)O)N2C(=O)C(NC(=O)C(C)Cn3nc(C)c(Cl)c3C)C2SC1 (centres undefined),i,i,i,-7.1*,i
O=C(Nc1ccc(Cl)cn1)c1ccc([N+](=O)[O-])o1,i,.,.,i,.
Cc1ccc(-n2c(SCC(=O)NNC(=S)Nc3ccccc3)nc3ccccc3c2=O)cc1,i,7.4*,i,i,i
CCCCn1c(SCC(=O)NCc2ccco2)nc2ccccc2c1=O,i,i,i,i,i
O=C(CCCCCN1C(=O)[C@@H]2Cc3ccccc3CN2C1=O)Nc1cccc(F)c1,i,i,i,-7.5*,i
Cn1ccs/c1=N\C(=O)Nc1ccccc1,i,i,i,i,i
Cc1cc(C(=O)NNC(=O)c2cccs2)nn1C(C)(C)C,i,i,-7.2*,i,i
Clc1ccc(-c2nc(N3CCCCC3)nc3ccccc23)cc1,i,i,i,i,i
O=C(NNC(=O)C1CC1c1ccccc1)Nc1ccccc1 (centres undefined),i,i,i,i,i
CCN1CCN(CCNC(=O)c2ccc(/C=C3/Sc4ccccc4N(Cc4ccccc4C)C3=O)cc2)CC1,i,.,.,-8.4*,.
O=C(c1ccco1)N1CCC(c2nc3ccccc3[nH]2)CC1,i,i,i,i,i
COc1ccc(C2Nc3cc(OC)ccc3-n3cccc32)cc1 (centres undefined),i,i,i,i,i
COc1ccc(OC)c(/C=C2\Oc3cc(OCC(=O)N4CCC[C@H]4C(=O)O)ccc3C2=O)c1,i,i,i,i,31*

# Bioassay records (PubChem BioAssay)
